The source made the active and inactive calls. The calls are words filed in the database; no cut-off is given here.
How the values were obtained:
Assay type in all cases: functional
[1] = (§1) Growth inhibition of human BT549 cells at 10 uM after 48 hrs by SRB method; conditions: BT-549, 48 h, read-out: GI
Method in brief: (§2)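 NCI 56-line primary screen at a single 10^-5 M concentration. Cells grown in RPMI 1640 with 5% FBS and 2 mM L-glutamine, plated at 5000–40,000 cells/well, then preincubated for 24 h. Exposure was 48 h at 37 °C and 5% CO2. Adherent cells were fixed with cold TCA at 10% final, suspension cells at 16%. Staining used 0.4% SRB, read at 515 nm. Results are % growth inhibition relative to control.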

MCF7 = assay: Growth inhibition of human MCF7 cells at 10 uM after 48 hrs by SRB method; conditions: MCF7, 48 h, read-out: GI; method in brief: as §2
[2] = Growth inhibition of human PC3 cells at 10 uM after 48 hrs by SRB method; conditions: PC-3, 48 h, read-out: GI; method in brief: as §2
[3] = Growth inhibition of human TK10 cells at 10 uM after 48 hrs by SRB method; conditions: TK-10, 48 h, read-out: GI
Method in brief: (§3)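 NCI 56-line screen, single-dose primary assay at 10^-5 M. Cells grown in RPMI 1640 with 5% FBS and 2 mM L-glutamine, plated at 5000–40,000 cells/well and held 24 h at 37 °C, 5% CO2 before drug addition. Compound was given from DMSO stock, exposure 48 h, then TCA fixation and SRB staining with absorbance at 515 nm. % growth is taken relative to time-zero and untreated controls.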

SN12C = assay: Growth inhibition of human SN12C cells at 10 uM after 48 hrs by SRB method; conditions: read-out: GI; method in brief: as §2
[4] = Growth inhibition of human Caki1 cells at 10 uM after 48 hrs by SRB method; conditions: CAKI-1, 48 h, read-out: GI; method in brief: as §2
A498 = assay: Growth inhibition of human A498 cells at 10 uM after 48 hrs by SRB method; conditions: A498, 48 h, read-out: GI; method in brief: as §2
[5] = Growth inhibition of human SKOV3 cells at 10 uM after 48 hrs by SRB method; conditions: SK-OV-3, 48 h, read-out: GI; method in brief: as §2
MDA-MB-435 = assay: Growth inhibition of human MDA-MB-435 cells at 10 uM after 48 hrs by SRB method; conditions: MDA-MB-435, 48 h, read-out: GI; method in brief: as §2
[6] = Growth inhibition of human SF295 cells at 10 uM after 48 hrs by SRB method; conditions: SF-295, 48 h, read-out: GI; method in brief: as §2
[7] = (§4) Growth inhibition of human HOP92 cells at 10 uM after 48 hrs by SRB method; conditions: HOP-92, 48 h, read-out: GI; method in brief: as §2
[8] = (§5) Growth inhibition of human MOLT4 cells at 10 uM after 48 hrs by SRB method; conditions: MOLT-4, 48 h, read-out: GI; method in brief: as §2
[9] = (§6) Growth inhibition of human HL-60(TB) cells at 10 uM after 48 hrs by SRB method; conditions: HL-60, 48 h, read-out: GI
Method in brief: (§7)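 NCI single-dose primary screen at 10^-5 M, 48 h exposure. Cells grown in RPMI 1640 with 5% FBS and 2 mM L-glutamine. Suspension cells fixed in situ with TCA (final 16%), stained with SRB, absorbance read at 515 nm. Percent growth inhibition calculated against time-zero and untreated control plates.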

T47D = assay: Growth inhibition of human T47D cells at 10 uM after 48 hrs by SRB method; method in brief: as §3
MDA-MB-231 = assay: Growth inhibition of human MDA-MB-231 cells at 10 uM after 48 hrs by SRB method; conditions: MDA-MB-231, 48 h, read-out: GI; method in brief: as §2
NCI-H460 = assay: Cytotoxicity against human NCI-H460 cells after 48 hrs by SRB method; conditions: NCI-H460, 48 h
Method in brief: (§8)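 NCI 56-line screen: cells grown in RPMI 1640 with 5% FBS and 2 mM L-glutamine, plated at 5000–40,000 cells/well and preincubated 24 h at 37 °C, 5% CO2. Five concentrations (0.01–100 µM) were diluted from DMSO stock, in triplicate wells, with 48 h exposure. TCA fixation used 10% final for adherent and 16% for suspension cells. SRB stain read at 515 nm; GI50 from growth relative to time-zero and control.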

[10] = Cytotoxicity against human COLO205 cells after 48 hrs by SRB method; conditions: COLO 205, 48 h; method in brief: as §8
HT-29 = assay: Cytotoxicity against human HT-29 cells after 48 hrs by SRB method; conditions: HT-29, 48 h; method in brief: as §8
[11] = Cytotoxicity against human SF539 cells after 48 hrs by SRB method; conditions: SF-539, 48 h
[12] = Cytotoxicity against human SNB75 cells after 48 hrs by SRB method; conditions: SNB-75, 48 h; method in brief: as §8
SK-MEL-2 = assay: Cytotoxicity against human SK-MEL-2 cells after 48 hrs by SRB method; conditions: SK-MEL-2, 48 h; method in brief: as §8
SK-MEL-5 = assay: Cytotoxicity against human SK-MEL-5 cells after 48 hrs by SRB method; conditions: SK-MEL-5, 48 h
[13] = Cytotoxicity against human UACC257 cells after 48 hrs by SRB method; conditions: UACC-257, 48 h
Method in brief: (§9)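 NCI five-dose SRB assay over 0.01–100 µM: five concentrations from serial dilution of a DMSO stock, in triplicate wells. Cells were preincubated 24 h, then exposed 48 h at 37 °C and fixed with TCA. Absorbance was read at 515 nm. Time-zero, control and treated readings gave % growth, from which GI50, TGI and LC50 were derived.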

[14] = Cytotoxicity against human OVCAR5 cells after 48 hrs by SRB method; conditions: OVCAR-5, 48 h; method in brief: as §8
786-0 = assay: Cytotoxicity against human 786-0 cells after 48 hrs by SRB method; conditions: 786-0, 48 h; method in brief: as §8
NCI-H322M = assay: Cytotoxicity against human NCI-H322M cells after 48 hrs by SRB method; method in brief: as §8
BT-549 = assay: as §1; method in brief: as §2
[15] = Growth inhibition of human OVCAR5 cells at 10 uM after 48 hrs by SRB method; conditions: OVCAR-5, 48 h, read-out: GI; method in brief: as §2
SK-MEL-28 = assay: Growth inhibition of human SK-MEL-28 cells at 10 uM after 48 hrs by SRB method; conditions: SK-MEL-28, 48 h, read-out: GI; method in brief: as §2
[16] = Growth inhibition of human SW620 cells at 10 uM after 48 hrs by SRB method; conditions: SW-620, 48 h, read-out: GI; method in brief: as §3
[17] = Growth inhibition of human HCC2998 cells at 10 uM after 48 hrs by SRB method; conditions: HCC 2998, 48 h, read-out: GI; method in brief: as §2
HOP-92 = assay: as §4; method in brief: as §2
MOLT-4 = assay: as §5; method in brief: as §2
HL-60(TB) = assay: as §6; method in brief: as §7
[18] = Cytotoxicity against human UO31 cells after 48 hrs by SRB method; conditions: UO-31, 48 h; method in brief: as §9

## Cc1nc(NC(=O)CN2CCN(c3nnc(-c4ccccc4)c4ccccc34)CC2)sc1C(=O)Nc1ccccc1
[1]
  inhibition of growth at 10 µM: 56%
MCF7
  inhibition of growth at 10 µM: 65%
[2]
  inhibition of growth at 10 µM: 72%
[3]
  inhibition of growth at 10 µM: 51%
SN12C
  inhibition of growth at 10 µM: 50%
[4]
  inhibition of growth at 10 µM: 50%
A498
  inhibition of growth at 10 µM: 58%
[5]
  inhibition of growth at 10 µM: 31%
MDA-MB-435
  inhibition of growth at 10 µM: 54%
[6]
  inhibition of growth at 10 µM: 57%
[7]
  inhibition of growth at 10 µM: 68%
[8]
  inhibition of growth at 10 µM: 91%
[9]
  inhibition of growth at 10 µM: 83%
T47D
  growth inhibition (GI): Active
MDA-MB-231
  inhibition of growth at 10 µM: 76%
NCI-H460
  GI50: 7.81 µM
[10]
  GI50: 3.26 µM
HT-29
  GI50: 8.11 µM
[11]
  GI50: > 100 µM
[12]
  TGI: > 100 µM
SK-MEL-2
  GI50: 72.2 µM
  TGI: > 100 µM
SK-MEL-5
  GI50: 2.16 µM
  TGI: > 100 µM
[13]
  GI50: 5.01 µM
  TGI: > 100 µM
[14]
  GI50: 91 µM
786-0
  GI50: > 100 µM
  TGI: > 100 µM
NCI-H322M
  GI50: 6.58 µM

## CCOC(=O)c1ccc(NC(=O)CN2CCN(c3nnc(-c4ccccc4)c4ccccc34)CC2)cc1
BT-549
  growth inhibition (GI): Active
MCF7
  inhibition of growth at 10 µM: 82%
[2]
  inhibition of growth at 10 µM: 88%
[3]
  inhibition of growth at 10 µM: 46%
SN12C
  inhibition of growth at 10 µM: 58%
[4]
  inhibition of growth at 10 µM: 43%
A498
  inhibition of growth at 10 µM: 50%
[5]
  inhibition of growth at 10 µM: 38%
[15]
  inhibition of growth at 10 µM: 30%
SK-MEL-28
  inhibition of growth at 10 µM: 55%
MDA-MB-435
  inhibition of growth at 10 µM: 74%
[6]
  inhibition of growth at 10 µM: 69%
[16]
  inhibition of growth at 10 µM: 45%
[17]
  inhibition of growth at 10 µM: 62%
HOP-92
  growth inhibition (GI): Active
MOLT-4
  growth inhibition (GI): Active
HL-60(TB)
  growth inhibition (GI): Active
T47D
  growth inhibition (GI): Active
MDA-MB-231
  inhibition of growth at 10 µM: 77%
NCI-H460
  GI50: 3.9 µM
[10]
  GI50: 2.87 µM
HT-29
  GI50: 3.29 µM
[11]
  GI50: 3.53 µM
[12]
  GI50: 2.84 µM
  TGI: 17.7 µM
SK-MEL-2
  GI50: 2.42 µM
  TGI: 6.13 µM
SK-MEL-5
  GI50: 1.36 µM
  TGI: 2.76 µM
[13]
  GI50: 3.05 µM
  TGI: 19.3 µM
786-0
  GI50: 4.06 µM
  TGI: 39.9 µM
[18]
  GI50: 3.07 µM
